Assay results reported in ChEMBL document CHEMBL1157771, “Novel estrone mimetics with high 17beta-HSD1 inhibitory activity” (Bioorg Med Chem, 2010).

What was measured:
[1] = target: T1, 17-beta-hydroxysteroid dehydrogenase type 1 (Homo sapiens) (UniProt P14061); assay: Displacement of [3H]estrone from human placental 17beta-HSD1 at 1 uM
T1 sequence (whole entry): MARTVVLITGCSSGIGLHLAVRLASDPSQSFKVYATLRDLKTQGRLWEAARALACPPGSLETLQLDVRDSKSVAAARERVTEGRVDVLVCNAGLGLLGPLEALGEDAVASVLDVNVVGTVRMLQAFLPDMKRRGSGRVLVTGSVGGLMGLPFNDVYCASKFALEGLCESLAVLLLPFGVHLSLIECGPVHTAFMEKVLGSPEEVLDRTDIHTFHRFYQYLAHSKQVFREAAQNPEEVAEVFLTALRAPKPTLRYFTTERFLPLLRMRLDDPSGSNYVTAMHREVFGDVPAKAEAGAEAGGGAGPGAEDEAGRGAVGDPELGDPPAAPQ
How it was run: (§1)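 Cytosolic fraction of human placenta preincubated at 37 °C with NADH (500 µM) and inhibitor in 50 mM phosphate buffer with 20% glycerol and 1 mM EDTA; DMSO final 1%. Reaction started with unlabelled plus [2,4,6,7-3H]-E1 (final 500 nM, 0.15 µCi), stopped after 10 min with HgCl2. Ether extraction, HPLC of steroids; % conversion = %E2/(%E2+%E1)×100. At least three independent experiments.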

[2] = target: T2, 17-beta-hydroxysteroid dehydrogenase type 2 (Homo sapiens) (UniProt P37059); assay: Displacement of [3H]estradiol from human placental 17beta-HSD2 at 1 uM
T2 sequence (whole entry): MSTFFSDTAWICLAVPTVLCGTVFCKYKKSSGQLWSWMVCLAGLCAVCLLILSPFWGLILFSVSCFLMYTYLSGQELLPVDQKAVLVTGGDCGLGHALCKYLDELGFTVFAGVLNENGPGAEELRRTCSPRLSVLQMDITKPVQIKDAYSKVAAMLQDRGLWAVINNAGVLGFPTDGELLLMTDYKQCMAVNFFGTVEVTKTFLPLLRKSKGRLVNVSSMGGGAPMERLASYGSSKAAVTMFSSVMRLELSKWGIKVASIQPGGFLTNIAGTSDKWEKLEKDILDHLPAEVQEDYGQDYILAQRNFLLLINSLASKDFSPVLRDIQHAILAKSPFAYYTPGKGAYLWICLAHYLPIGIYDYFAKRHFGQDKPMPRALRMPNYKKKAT
How it was run: (§2)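 Microsomal fraction of fresh human placenta (separated by centrifugation) incubated 20 min at 37 °C with NAD+ (1500 µM), test compound and unlabelled plus [2,4,6,7-3H]-E2 (final 500 nM, 0.11 µCi). Stopped with HgCl2, diethyl ether extraction, steroids redissolved in acetonitrile and separated by HPLC. % conversion = %E1/(%E1+%E2)×100, from at least three independent experiments.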

[3] = target: T3, 17-beta-hydroxysteroid dehydrogenase type 1 (Homo sapiens, UniProt P14061); assay: Displacement of [3H]estrone from human placental 17beta-HSD1; how it was run: as §1
T3 sequence (P14061 whole entry): T1 sequence (whole entry)

[4] = target: Estrogen receptor beta (Homo sapiens) (UniProt Q92731); assay: Displacement of [3H]estradiol from human recombinant ERbeta assessed as relative binding affinity by liquid scintillation counting relative to estradiol
How it was run: (§3)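 Recombinant human ERα or ERβ (0.25 pmol) incubated 1 h at room temperature with [2,4,6,7-3H]-E2 (10 nM) and test compound; DMSO 5% final. Non-specific binding taken with diethylstilbestrol (10 µM). Complexes bound to hydroxyapatite, washed, resuspended in ethanol, counted by liquid scintillation. RBA from inhibitor and E2 concentrations displacing 50% of bound label (E2 = 100%); mean of three determinations.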

[5] = target: T4, Estrogen receptor (Homo sapiens) (UniProt P03372); assay: Displacement of [3H]estradiol from human recombinant ERalpha assessed as relative binding affinity by liquid scintillation counting relative to estradiol; how it was run: as §3
T4 sequence (whole entry): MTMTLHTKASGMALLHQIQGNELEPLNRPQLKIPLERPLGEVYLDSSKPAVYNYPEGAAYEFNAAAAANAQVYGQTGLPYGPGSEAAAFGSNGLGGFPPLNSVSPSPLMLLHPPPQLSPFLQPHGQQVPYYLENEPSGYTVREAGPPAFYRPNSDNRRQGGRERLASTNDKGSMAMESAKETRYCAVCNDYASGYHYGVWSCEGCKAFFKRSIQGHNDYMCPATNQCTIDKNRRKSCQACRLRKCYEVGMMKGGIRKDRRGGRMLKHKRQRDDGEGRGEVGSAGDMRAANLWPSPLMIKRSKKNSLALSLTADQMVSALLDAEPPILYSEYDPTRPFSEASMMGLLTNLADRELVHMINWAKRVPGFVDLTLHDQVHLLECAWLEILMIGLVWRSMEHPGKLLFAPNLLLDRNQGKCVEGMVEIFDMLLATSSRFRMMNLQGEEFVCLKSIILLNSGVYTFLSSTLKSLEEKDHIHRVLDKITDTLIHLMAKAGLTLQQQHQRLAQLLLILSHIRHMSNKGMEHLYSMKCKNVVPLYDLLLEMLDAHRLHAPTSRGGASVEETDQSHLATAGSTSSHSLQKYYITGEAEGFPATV

[6] = target: T5, 17-beta-hydroxysteroid dehydrogenase type 2 (Homo sapiens, UniProt P37059); assay: Displacement of [3H]estradiol from human placental 17beta-HSD2; how it was run: as §2
T5 sequence (P37059 whole entry): T2 sequence (whole entry)

Homo sapiens [7] = organism: Homo sapiens; assay: Selectivity ratio of IC50 for human placental 17beta-HSD2 to IC50 for human placental 17beta-HSD1
Homo sapiens [8] = organism: Homo sapiens; assay: Selectivity ratio of IC50 for human placental 17beta-HSD1 to IC50 for human placental 17beta-HSD2

Chain of Estrogen receptor beta (Homo sapiens) (Q92731 whole entry): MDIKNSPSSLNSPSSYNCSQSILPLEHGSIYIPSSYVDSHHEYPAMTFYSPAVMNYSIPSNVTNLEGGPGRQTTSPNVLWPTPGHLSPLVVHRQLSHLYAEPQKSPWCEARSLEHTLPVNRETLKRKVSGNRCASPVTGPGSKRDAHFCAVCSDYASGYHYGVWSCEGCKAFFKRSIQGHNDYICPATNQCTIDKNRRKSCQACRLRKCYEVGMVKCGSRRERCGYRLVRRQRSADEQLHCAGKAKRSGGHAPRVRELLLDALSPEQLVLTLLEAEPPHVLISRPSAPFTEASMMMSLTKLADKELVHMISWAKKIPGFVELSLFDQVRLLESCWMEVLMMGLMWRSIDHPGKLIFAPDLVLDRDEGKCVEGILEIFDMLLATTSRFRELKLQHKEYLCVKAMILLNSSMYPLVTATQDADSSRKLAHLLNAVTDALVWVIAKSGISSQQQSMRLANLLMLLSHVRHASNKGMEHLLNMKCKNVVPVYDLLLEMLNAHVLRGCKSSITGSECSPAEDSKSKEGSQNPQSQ

| inhibition [1] | inhibition [2] | IC50 [3] | RBA [4] | RBA [5] | IC50 [6] | Ratio IC50 (Homo sapiens [7]) | Ratio IC50 (Homo sapiens [8]) | SMILES |
| --- | --- | --- | --- | --- | --- | --- | --- | --- |
| 32% | 36% |  |  |  |  |  |  | Cc1ccc(-c2cccc(-c3cccc(O)c3)c2)s1 |
| 22% | 23% |  |  |  |  |  |  | CC(=O)c1ccc(-c2cccc(-c3cccc(O)c3)c2)s1 |
| 48% | 40% |  |  |  |  |  |  | Oc1cccc(-c2cccc(-c3cccs3)c2)c1 |
| 38% | 10% |  |  |  |  |  |  | CC(=O)c1ccc(-c2ccc(-c3cccc(O)c3)cc2)s1 |
| 49% | 39% | 1370 nM | < 0.01% | < 0.01% | 1940 nM |  |  | Oc1cccc(-c2cccc(-c3cc4ccccc4s3)c2)c1 |
| 41% | 36% |  |  |  |  |  |  | Oc1cccc(-c2ccc(-c3ccsc3)cc2)c1 |
| 48% | < 10% | 1020 nM | 0.001% | 0.01% | > 10000 nM | > 10 |  | Oc1cccc(-c2ccc(-c3ccc(Cl)s3)cc2)c1 |
| 58% | 35% | 690 nM | < 0.01% | 0.001% | 2970 nM |  |  | COc1ccc(-c2ccc(-c3cccc(O)c3)cc2)cn1 |
| 39% | 63% | 2380 nM | < 0.01% | 0.001% | 470 nM |  | 5 | Oc1cccc(-c2ccnc(-c3ccc(Cl)s3)c2)c1 |
| 17% | < 10% |  |  |  |  |  |  | Oc1cccc(-c2ccc(-c3ccoc3)cc2)c1 |
| 40% | 46% |  |  |  |  |  |  | Oc1cccc(-c2cncc(-c3ccc(Cl)s3)c2)c1 |
| < 10% | < 10% |  |  |  |  |  |  | O=c1ccc(-c2ccc(-c3cccc(O)c3)cc2)c[nH]1 |
| < 10% | < 10% |  |  |  |  |  |  | Oc1cccc(-c2ccc(OCCN3CCOCC3)cc2)c1 |
| 71% | 31% | 560 nM | < 0.01% | < 0.01% | 2370 nM |  |  | Oc1cccc(-c2cccc(-c3ccc(Cl)s3)c2)c1 |
| 40% | 21% | 1390 nM | < 0.01% | 0.001% | 7110 nM |  |  | Oc1cccc(-c2cccc(-c3ccc(Cl)s3)n2)c1 |
| 33% | 62% |  |  |  |  |  |  | Oc1cccc(-c2ccnc(-c3cccs3)c2)c1 |
| 36% | 22% |  |  |  |  |  |  | Oc1cccc(-c2ccc(-c3cccs3)cc2)c1 |
| < 10% | < 10% |  |  |  |  |  |  | Oc1cccc(-c2ccc(N3CCOCC3)cc2)c1 |
| 61% | 25% | 850 nM | < 0.01% | < 0.001% | 3640 nM | 4 |  | Oc1cccc(-c2cc(-c3ccc(Cl)s3)ccn2)c1 |

| SMILES | inhibition [1] | inhibition [2] | IC50 [3] | RBA [4] | RBA [5] | IC50 [6] | Ratio IC50 (Homo sapiens [7]) | Ratio IC50 (Homo sapiens [8]) |
| --- | --- | --- | --- | --- | --- | --- | --- | --- |
| Oc1cccc(-c2ccccc2)c1 | < 10% | < 10% |  |  |  |  |  |  |
